Results taken from ChEMBL document CHEMBL4312006, “A novel chalcone derivative as Nrf2 activator attenuates learning and memory impairment in a scopolamine-induced mouse model” (Eur J Med Chem, 2020).
Where a name gives a salt, the structure may show the parent alone.

How the values were obtained:
Keap1/Nrf2 = Keap1/Nrf2 (Homo sapiens, UniProt Q14145+Q16236); experiment: Activation of NRF2 in human U2OS cells co-expressing Keap1 (unknown origin) assessed as induction of NRF2 translocation to nucleus incubated for 6 hrs by beta-galactosidase based chemiluminescent assay; assay type: cell-based
Sequence of Keap1/Nrf2 (Q16236 whole entry): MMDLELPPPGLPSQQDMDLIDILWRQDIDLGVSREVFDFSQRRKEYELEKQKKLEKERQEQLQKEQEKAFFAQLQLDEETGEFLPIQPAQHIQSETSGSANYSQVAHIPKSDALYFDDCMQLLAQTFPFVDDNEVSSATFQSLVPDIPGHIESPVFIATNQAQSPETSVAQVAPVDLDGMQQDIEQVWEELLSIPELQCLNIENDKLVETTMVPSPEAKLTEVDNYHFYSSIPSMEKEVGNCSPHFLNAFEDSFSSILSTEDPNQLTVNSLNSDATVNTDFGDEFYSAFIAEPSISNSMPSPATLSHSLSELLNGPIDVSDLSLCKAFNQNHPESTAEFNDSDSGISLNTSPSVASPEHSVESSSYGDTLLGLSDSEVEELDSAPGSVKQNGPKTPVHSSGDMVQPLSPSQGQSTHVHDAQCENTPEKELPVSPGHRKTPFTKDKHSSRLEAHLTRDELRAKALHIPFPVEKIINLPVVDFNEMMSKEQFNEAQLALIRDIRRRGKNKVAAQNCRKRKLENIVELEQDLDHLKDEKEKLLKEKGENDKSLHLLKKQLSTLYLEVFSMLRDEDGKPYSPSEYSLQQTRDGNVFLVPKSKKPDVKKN
Sequence of Keap1/Nrf2 (Q14145 whole entry): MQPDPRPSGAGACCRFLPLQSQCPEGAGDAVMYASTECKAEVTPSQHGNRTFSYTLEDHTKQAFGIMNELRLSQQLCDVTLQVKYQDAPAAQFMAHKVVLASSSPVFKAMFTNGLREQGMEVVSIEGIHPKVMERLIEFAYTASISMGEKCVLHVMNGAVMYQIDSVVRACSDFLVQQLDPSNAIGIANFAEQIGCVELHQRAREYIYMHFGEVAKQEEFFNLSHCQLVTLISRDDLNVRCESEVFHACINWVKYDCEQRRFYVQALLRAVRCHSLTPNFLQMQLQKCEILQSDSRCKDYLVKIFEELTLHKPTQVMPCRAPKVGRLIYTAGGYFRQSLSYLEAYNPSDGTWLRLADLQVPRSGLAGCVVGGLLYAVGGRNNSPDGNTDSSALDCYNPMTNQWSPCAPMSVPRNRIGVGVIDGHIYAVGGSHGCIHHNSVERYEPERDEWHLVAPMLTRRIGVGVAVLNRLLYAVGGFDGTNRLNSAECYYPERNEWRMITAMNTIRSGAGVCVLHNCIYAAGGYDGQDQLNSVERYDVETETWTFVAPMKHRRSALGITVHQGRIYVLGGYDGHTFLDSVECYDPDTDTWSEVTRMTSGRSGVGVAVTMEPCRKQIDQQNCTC
Summary of the method: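 PathHunter U2OS cells engineered to co-express enzyme donor-tagged NRF2 and nuclear-localized enzyme acceptor; Nrf2 nuclear translocation reconstitutes β-galactosidase. Cells in 96-well plates exposed to a range of compound concentrations for 6 h at room temperature (20–23 °C), then 1 h with detection reagent in the dark; chemiluminescence (RLU) read. EC50 from concentration-response curve, mean ± SEM, triplicate.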

[1] = biological target: T1, Nuclear factor erythroid 2-related factor 2 (Mus musculus) (UniProt Q60795); experiment: Activation of NRF2 in mouse BV2 cells assessed as upregulation of HO1 at 20 uM by ELISA relative to control; assay type: cell-based
T1 sequence (whole entry): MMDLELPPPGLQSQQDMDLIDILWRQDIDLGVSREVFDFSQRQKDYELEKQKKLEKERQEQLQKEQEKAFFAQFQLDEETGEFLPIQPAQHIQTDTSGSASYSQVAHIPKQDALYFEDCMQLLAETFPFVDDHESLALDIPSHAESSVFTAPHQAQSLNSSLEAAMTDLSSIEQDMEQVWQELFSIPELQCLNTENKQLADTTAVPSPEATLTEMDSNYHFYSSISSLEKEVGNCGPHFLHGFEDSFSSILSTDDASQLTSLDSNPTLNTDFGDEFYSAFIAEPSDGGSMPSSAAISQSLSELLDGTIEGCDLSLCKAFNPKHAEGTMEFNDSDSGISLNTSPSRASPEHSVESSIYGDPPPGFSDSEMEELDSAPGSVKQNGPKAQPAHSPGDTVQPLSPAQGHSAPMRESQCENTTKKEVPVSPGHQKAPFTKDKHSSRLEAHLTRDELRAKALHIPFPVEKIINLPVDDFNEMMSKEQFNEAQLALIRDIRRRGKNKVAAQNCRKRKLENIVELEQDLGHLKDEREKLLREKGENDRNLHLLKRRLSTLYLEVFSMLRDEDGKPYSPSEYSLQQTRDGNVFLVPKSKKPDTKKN

What does the source list for COc1ccccc1/C=C/C(=O)c1ccc(OCCCN2CCN(C)CC2)cc1?
EC50 (Keap1/Nrf2): 3.33 µM; Activity [1]: 217%

COC(=O)/C=C/C(=O)OC [DIMETHYL FUMARATE] was tested. Which EC50 (Keap1/Nrf2) did it give?
Its EC50 is 5.11 µM.

For CN1CCN(C(=O)COc2ccc(C(=O)/C=C/c3ccccc3)cc2)CC1, which EC50 (Keap1/Nrf2) is on record?
The EC50 was 1.8 µM.

COc1ccccc1/C=C/C(=O)c1ccccc1OCCCN1CCOCC1 was tested. Which EC50 (Keap1/Nrf2) did it give?
Its EC50 is 5.52 µM.

What about the Activity [1] of the same compound?
Its Activity is 146%.

With COc1ccccc1/C=C/C(=O)c1cccc(OCCCN2CCOCC2)c1 as the compound, how does the EC50 (Keap1/Nrf2) read?
Its EC50 is 1.72 µM.

And the Activity [1]?
The Activity was < 200%.

COc1ccccc1/C=C/C(=O)c1ccc(OCC(=O)N(C)C)cc1 was tested. Which EC50 (Keap1/Nrf2) did it give?
The EC50 was 1.46 µM.

With O=C(/C=C/c1ccccc1Cl)c1cccc(OCCCN2CCOCC2)c1 as the compound, how does the EC50 (Keap1/Nrf2) read?
The EC50 was 2.84 µM.

Which EC50 (Keap1/Nrf2) does the source give for O=C(/C=C/c1ccccc1C(F)(F)F)c1cccc(OCCCN2CCOCC2)c1 here?
Its EC50 is 2.3 µM.

With CN(C)C(=O)COc1ccc(C(=O)/C=C/c2ccccc2C(F)(F)F)cc1 as the compound, how does the EC50 (Keap1/Nrf2) read?
The EC50 was 1.12 µM.

For CN(C)C(=O)COc1ccc(C(=O)/C=C/c2cccnc2)cc1, which EC50 (Keap1/Nrf2) is on record?
Its EC50 is 1.46 µM.

Which EC50 (Keap1/Nrf2) does the source give for O=C(/C=C/c1ccccn1)c1ccc(OCCCN2CCOCC2)cc1 here?
Its EC50 is > 5 µM.

And the Activity [1]?
The Activity was 112%.

Which EC50 (Keap1/Nrf2) does the source give for COc1ccccc1/C=C/C(=O)c1ccc(OCC(=O)N2CCN(C)CC2)cc1 here?
Its EC50 is 1.91 µM.

Which EC50 (Keap1/Nrf2) does the source give for O=C(/C=C/c1ccccc1C(F)(F)F)c1ccc(OCC(=O)N2CCOCC2)cc1 here?
Its EC50 is 1.06 µM.

O=C(/C=C/c1ccc(C(F)(F)F)cc1)c1ccc(OCCCN2CCOCC2)cc1 was tested. Which EC50 (Keap1/Nrf2) did it give?
Its EC50 is 2.43 µM.

O=C(/C=C/c1cccc(C(F)(F)F)c1)c1ccc(OCCCN2CCOCC2)cc1 was tested. Which EC50 (Keap1/Nrf2) did it give?
The EC50 was 2.06 µM.

How did the EC50 (Keap1/Nrf2) turn out when COc1ccccc1/C=C/C(=O)c1ccc(OCC(=O)N2CCOCC2)cc1 was run?
The EC50 was 1.77 µM.

How did the EC50 (Keap1/Nrf2) turn out when COc1ccc(/C=C/C(=O)c2ccc(OCCCN3CCOCC3)cc2)cc1 was run?
Its EC50 is 6.97 µM.

And the Activity [1]?
Its Activity is 166%.

How did the EC50 (Keap1/Nrf2) turn out when O=C(/C=C/c1ccccc1C(F)(F)F)c1ccc(OCCCN2CCOCC2)cc1 was run?
The EC50 was 1.36 µM.

And the Activity [1]?
Its Activity is 351%.

How did the EC50 (Keap1/Nrf2) turn out when COc1ccccc1/C=C/C(=O)c1ccc(OCCCN2CCCC2)cc1 was run?
The EC50 was 0.99 µM.

And the Activity [1]?
Its Activity is 289%.

For O=C(/C=C/c1ccccc1Cl)c1ccc(OCCCN2CCCC2)cc1, which EC50 (Keap1/Nrf2) is on record?
The EC50 was 1.39 µM.

COc1cccc(/C=C/C(=O)c2ccc(OCCCN3CCOCC3)cc2)c1 was tested. Which EC50 (Keap1/Nrf2) did it give?
The EC50 was 2.58 µM.

With O=C(/C=C/c1ccccc1C(F)(F)F)c1ccc(OCCCN2CCCC2)cc1 as the compound, how does the EC50 (Keap1/Nrf2) read?
Its EC50 is > 1 µM.

For CN(C)C(=O)COc1ccc(C(=O)/C=C/c2ccncc2)cc1, which EC50 (Keap1/Nrf2) is on record?
The EC50 was 1.36 µM.

With O=C(/C=C/c1ccccc1Cl)c1ccc(OCCCN2CCOCC2)cc1 as the compound, how does the EC50 (Keap1/Nrf2) read?
The EC50 was 2.42 µM.

With CN(C)C(=O)COc1ccc(C(=O)/C=C/c2ccccn2)cc1 as the compound, how does the EC50 (Keap1/Nrf2) read?
Its EC50 is 1.1 µM.

With CN1CCN(C(=O)COc2ccc(C(=O)/C=C/c3ccccc3F)cc2)CC1 as the compound, how does the EC50 (Keap1/Nrf2) read?
The EC50 was 1.54 µM.

What does the source list for COc1ccccc1/C=C/C(=O)c1ccc(OCCCN2CCOCC2)cc1?
EC50 (Keap1/Nrf2): 1.63 µM; Activity [1]: 345%

For CN1CCN(C(=O)COc2ccc(C(=O)/C=C/c3ccccc3Cl)cc2)CC1, which EC50 (Keap1/Nrf2) is on record?
The EC50 was 0.97 µM.

Which EC50 (Keap1/Nrf2) does the source give for O=C(/C=C/c1cccnc1)c1ccc(OCCCN2CCOCC2)cc1 here?
Its EC50 is > 5 µM.

How did the EC50 (Keap1/Nrf2) turn out when O=C(/C=C/c1ccccn1)c1ccc(OCC(=O)N2CCOCC2)cc1 was run?
The EC50 was 1.23 µM.
